Where two headings read alike, the source gives them in different places.
Legend:
[1] = test system: SKOV3 cells (human ovarian carcinoma); test: MTT cytotoxicity assay, SKOV3; type: cell-based; details: read-out: (IC50 ± SD) SKOV3, at least 72 h incubation, mean ± SD
Summary of the method: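 Cells were grown in RPMI 1640 with 10% FBS and 1% penicillin-streptomycin at 37 °C, humidified CO2. They were seeded at 0.8 × 10^4 cells/well and allowed 24 h recovery. Test compound was added at 1–100 μM in triplicate for at least 72 h. Medium was replaced with 0.5 mg/mL MTT for 3 h at room temperature, and formazan was dissolved in DMSO. Absorbance was read at 490 nm. IC50 came from curve fitting, reported as mean ± SD.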

[2] = test system: A549 cells (human lung carcinoma); test: MTT cytotoxicity assay, A549; type: cell-based; details: read-out: (IC50 ± SD) A549
SKOV3 cells = test: Intracellular ROS determination; type: cell-based, human; details: SKOV3, 1000 μM, positive control
Summary of the method: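 SKOV3 single-cell suspension (300 × 10^3) was exposed to test compound at 10, 20 or 40 μM for 2 h at 37 °C; untreated cells served as negative control. Cells were washed and loaded with DCFH-DA in phenol red-free RPMI for 1 h at 37 °C. The positive control got H2O2 (1000 μM) for a further 20 min. At least 15000 events were acquired by flow cytometry. ROS is reported as MFI divided by the untreated MFI0.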

MCF-7 cells = test: Comet assay; type: cell-based, human; details: MCF-7, 1 μM, positive control, versus untreated cells
Summary of the method: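 Alkaline comet assay on MCF-7 cells (5 × 10^5). Cells got test compound at 10 or 50 μM, doxorubicin at 1 μM as positive control, or no treatment, for 20 min at 37 °C in 5% CO2. Cells were embedded in LMPA over NMPA-coated slides, lysed cold overnight and held 40 min in alkaline buffer. Slides were electrophoresed at 24 V/300 mA, neutralised at pH 7.4, ethanol-dehydrated, PI-stained (50 μg/ml) and imaged by fluorescence microscopy at 20×.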

[3] = MTT, at least 72 h incubation, mean ± SD

SMILES | IC50 ([2]; Homo sapiens, A549, 72 h) [µM] | also measured
N.N.[Cl][Pt][Cl] [Cisplatin, reference compound] | – | IC50 [1]: 14.5 ± 1.54 µM; IC50 [2, 3]: 9.71 ± 1.7 µM
Sc1nc2ccccc2[nH]1 [Sbi, benzimidazole-2-thiol] | > 100 | –
OO [Complex H2O2, H2O2] | – | ROS induction (SKOV3 cells): could induce ROS production within 20 minutes
Sc1ccccn1 [Spy, pyridine-2-thiol] | > 100 | –
C=CCP(c1ccccc1)c1ccccc1 [PPh2allyl, allyldiphenylphosphine] | – | IC50 [2, 3]: > 100 µM
FC(F)(F)c1ccc(S)nc1 [Spy-5-CF3, 5-(trifluoromethyl)-pyridine-2-thiol] | > 100 | –
COc1cccc2c1C(=O)c1c(O)c3c(c(O)c1C2=O)C[C@@](O)(C(=O)CO)C[C@@H]3O[C@H]1C[C@H](N)[C@H](O)[C@H](C)O1 [doxorubicin] | – | percentage of degraded DNA in the tail (MCF-7 cells): remarkably increase
Sc1nc2ccccc2s1 [Sbt, benzothiazole-2-thiol] | > 100 | –
Sc1ncccn1 [SpyN, pyrimidine-2-thiol] | > 100 | –

Source: paper PMC7108934 (ChemPlusChem, 2019)
